Measurements taken from ChEMBL document CHEMBL1122849, “Synthesis and properties of bis(2,2-dimethylaziridinyl)phosphinic amides: a series of new antineoplastic agents” (1985).
Where “and” joins values, the source holds several entries; their conditions need not be identical. Equal entries are not always repeated.

Tests used:
[1] = tested on: B16; assay: Compound was evaluated for the antineoplastic activity on B16 Melanoma cells at the optimal dose of 80 mg/kg through intraperitoneal route on days 1,5,9; format: functional, Mus musculus
[2] = tested on: B16; assay: Compound was evaluated for the antineoplastic activity on B16 Melanoma cells at the optimal dose of 120 mg/kg through intraperitoneal route on days 1,5,9; format: functional, Mus musculus
[3] = species on record: Mus musculus; assay: Tumor free mice out of 6 surviving to day 30 or beyond was determined; format: functional
In short: (§1)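 Surviving mice were autopsied when the experiment ended. A mouse was scored cured if tumor-free with no visible disease at day 30 (P388, L1210) or day 60 (B16, C26, M109). Groups held 6, 10 or 8 mice.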

[4] = tested on: P388; assay: Compound was evaluated for the antineoplastic activity against P388 leukemia at an optimal dose of 256 mg/kg administered intraperitoneally; format: functional, Mus musculus; conditions: route intraperitoneal
[5] = tested on: B16; assay: Compound was evaluated for the antineoplastic activity on B16 Melanoma cells at the optimal dose of 18 mg/kg through intraperitoneal route on days 1,5, 9; format: functional, Mus musculus
[6] = tested on: B16; assay: Compound was evaluated for the antineoplastic activity on B16 Melanoma cells at the optimal dose of 24 mg/kg through intraperitoneal route on days 1,5,9; format: functional, Mus musculus
[7] = tested on: B16; assay: Compound was evaluated for the antineoplastic activity on B16 Melanoma cells at the optimal dose of 36 mg/kg through intraperitoneal route on days 1,5, 9; format: functional, Mus musculus
[8] = tested on: P388; assay: Compound was evaluated for the antineoplastic activity against P388 leukemia at an optimal dose of 128 mg/kg administered intraperitoneally; format: functional, Mus musculus; conditions: route intraperitoneal
[9] = tested on: B16; assay: (§2) Compound was evaluated for the antineoplastic activity on B16 Melanoma cells at the optimal dose of 40 mg/kg through intraperitoneal route on days 1,5,9; format: functional, Mus musculus
[10] = tested on: B16; assay: Compound was evaluated for the antineoplastic activity on B16 Melanoma cells at the optimal dose of 50 mg/kg through intraperitoneal route on days 1,5,9; format: functional, Mus musculus
[11] = tested on: B16; assay: as §2; format: functional, Mus musculus; remark: listed apart in the source
[12] = tested on: B16; assay: Compound was evaluated for the antineoplastic activity on B16 Melanoma cells at the optimal dose of 100 mg/kg through intraperitoneal route on days 1,5,9; format: functional, Mus musculus
[13] = tested on: Colon 26; assay: Antitumor activity against C26 implants through intraperitoneal route along with the optimal dose of 120 mg/kg through intraperitoneal injection on 1,4 days; format: functional, Mus musculus
[14] = tested on: Colon 26; assay: Antitumor activity against C26 implants through intraperitoneal route along with the optimal dose of 80 mg/kg through intraperitoneal injection on 1,4 days; format: functional, Mus musculus
[15] = tested on: Colon 26; assay: Antitumor activity against C26 implants through subcutaneous route along with the optimal dose of 50 mg/kg through intraperitoneal injection on 1,4 days; format: functional, Mus musculus
[16] = tested on: L1210; assay: Compound was evaluated for the antineoplastic activity on L1210 leukemia cell line at the optimal dose of 60 mg/kg administered intraperitoneally on day 1 following intraperitoneal implant of 10e 6 L1210 cells, in six mice; format: functional, Mus musculus
[17] = tested on: M109; assay: Antitumor activity against M109 implants through intraperitoneal route along with the optimal dose of 150 mg/kg through intraperitoneal route on 1,4 days; format: functional, Mus musculus
[18] = tested on: M109; assay: Antitumor activity against M109 implants through subcutaneous route along with the optimal dose of 70 mg/kg through intraperitoneal route on 1,4 days; format: functional, Mus musculus
[19] = tested on: M109; assay: Antitumor activity against M109 implants through subcutaneous route along with the optimal dose of 70 mg/kg through intravenously route on 1,4 days; format: functional, Mus musculus; conditions: route intravenous
[20] = species on record: Mus musculus; assay: Tumor free mice out of 10 surviving to day 60 was determined; format: functional; in short: as §1
[21] = species on record: Mus musculus; assay: Tumor free mice out of 8 surviving to day 60 or beyond was determined; format: functional; in short: as §1
[22] = tested on: B16; assay: Compound was evaluated for the antineoplastic activity on B16 Melanoma cells at the optimal dose of 60 mg/kg through intraperitoneal route on days 1,5,9; format: functional, Mus musculus
[23] = tested on: B16; assay: Compound was evaluated for the antineoplastic activity on B16 Melanoma cells at the optimal dose of 10 mg/kg through intraperitoneal route on days 1,5,9; format: functional, Mus musculus
[24] = tested on: Colon 26; assay: Antitumor activity against C26 implants through subcutaneous route along with the optimal dose of 60 mg/kg through intraperitoneal injection on 1,4 days; format: functional, Mus musculus
[25] = tested on: L1210; assay: Compound was evaluated for the antineoplastic activity on L1210 leukemia cell line at the optimal dose of 180 mg/kg administered intraperitoneally on day 1 following intraperitoneal implant of 10e 6 L1210 cells, in six mice.9; format: functional, Mus musculus
[26] = tested on: Colon 26; assay: Antitumor activity against C26 implants through intraperitoneal route along with the optimal dose of 60 mg/kg through intraperitoneal injection on 1,4 days; format: functional, Mus musculus
[27] = tested on: Colon 26; assay: Antitumor activity against C26 implants through subcutaneous route along with the optimal dose of 25 mg/kg through intraperitoneal injection on 1,4 days; format: functional, Mus musculus
[28] = tested on: L1210; assay: Compound was evaluated for the antineoplastic activity on L1210 leukemia cell line at the optimal dose of 180 mg/kg administered intraperitoneally on day 1 following intraperitoneal implant of 10e 6 L1210 cells, in six mice; format: functional, Mus musculus
[29] = tested on: Colon 26; assay: Antitumor activity against C26 implants through intraperitoneal route along with the optimal dose of 120 mg/kg through intraperitoneal injection on 5,8 days; format: functional, Mus musculus
[30] = tested on: Colon 26; assay: Antitumor activity against C26 implants through subcutaneous route along with the optimal dose of 120 mg/kg through intraperitoneal injection on 5,8 days; format: functional, Mus musculus
[31] = tested on: M109; assay: Antitumor activity against M109 implants through subcutaneous route along with the optimal dose of 100 mg/kg through intraperitoneal route on 1,4 days; format: functional, Mus musculus
[32] = tested on: P388; assay: Compound was evaluated for the antineoplastic activity against P388 leukemia at an optimal dose of 80 mg/kg administered intraperitoneally; format: functional, Mus musculus; conditions: route intraperitoneal
[33] = tested on: P388; assay: Compound was evaluated for the antineoplastic activity against P388 leukemia at an optimal dose of 100 mg/kg administered intraperitoneally; format: functional, Mus musculus; conditions: route intraperitoneal
[34] = tested on: Colon 26; assay: Antitumor activity against C26 implants through intraperitoneal route along with the optimal dose of 50 mg/kg through intraperitoneal injection on 1,4 days; format: functional, Mus musculus
[35] = tested on: P388; assay: Compound was evaluated for the antineoplastic activity against P388 leukemia at an optimal dose of 64 mg/kg administered intraperitoneally; format: functional, Mus musculus; conditions: route intraperitoneal
[36] = tested on: B16; assay: Compound was evaluated for the antineoplastic activity on B16 Melanoma cells at the optimal dose of 160 mg/kg through intraperitoneal route on days 1,5,9; format: functional, Mus musculus

`CCCNP(=O)(N1CC1(C)C)N1CC1(C)C` (stereo not drawn) was tested, and the T/C [1] was 162%, the T/C [2] was 144% and the Survivors [3] was 2. It also gave a T/C [4] of 363%.

`CCNP(=O)(N1CC1(C)C)N1CC1(C)C` (stereo not drawn) showed a T/C [2] of 148% and a T/C [4] of 288%.

In the case of `O=C(O)CCCc1ccc(N(CCCl)CCCl)cc1` [CHLORAMBUCIL], the T/C [5] is reported as 132%, the T/C [6] is reported as 121% and the T/C [7] is reported as 125%.

With `CN1CCN(P(=O)(N2CC2(C)C)N2CC2(C)C)CC1` (stereo not drawn) the T/C [1] was 170% and the T/C [8] was 224%.

`CC1(C)CN1P(N)(=O)N1CC1(C)C` (stereo not drawn) gave a T/C [1] of 210%, a T/C [9] of 110% and a T/C [10] of 123%. The T/C [11] was 214%, the T/C [12] was 310% and 181% and the T/C ([2]; 120 mg/kg) was 191% and 180%. It also gave a T/C [13] of 190%, a T/C [14] of 221% and a T/C [15] of 127%. The T/C [16] was 164%, the T/C [17] was 157% and the T/C [18] was 99%. For the same molecule, the T/C [19] was 104%, the Survivors [20] was 3 and 2 and the Survivors [21] was 3 and 2. It also gave a T/C [4] of 206%.

With `CCCCNP(=O)(N1CC1(C)C)N1CC1(C)C` (stereo not drawn) the T/C [2] was 157% and the T/C [4] was 238%.

`CN(C)P(=O)(N1CC1(C)C)N1CC1(C)C` (stereo not drawn) was tested, and the T/C [22] was 118%, the T/C [23] was 108% and the T/C [2] was 153%. The T/C [14] was 127%, the T/C [24] was 125% and the T/C [25] was 207%. The T/C [8] was 272%.

`CNP(=O)(N1CC1(C)C)N1CC1(C)C` (stereo not drawn) showed a T/C [22] of 120%, a T/C [23] of 126% and a T/C [2] of 153%. For the same molecule, the T/C [26] was 166%, the T/C [27] was 151% and the T/C [28] was 207%. For the same molecule, the Survivors [3] was 1 and the T/C [8] was 239%.

`CCOP(=O)(N1CC1(C)C)N1CC1(C)C` (stereo not drawn) was tested, and the T/C [12] was 188% and 119%, the T/C [29] was 144% and the T/C [30] was 130%. It also gave a T/C [17] of 146%, a T/C [31] of 104% and a Survivors [3] of 2. For the same molecule, the T/C [32] was 272%.

`CCOC(=O)NP(=O)(N1CC1(C)C)N1CC1(C)C` (stereo not drawn) [METUREDEPA] was tested, and the T/C [33] was 244%.

Work on `COCCCNP(=O)(N1CC1(C)C)N1CC1(C)C` (stereo not drawn) yielded a T/C [1] of 160%, a Survivors [3] of 1 and a T/C [4] of 225%.

For `CN(C)CCCNP(=O)(N1CC1(C)C)N1CC1(C)C` (stereo not drawn), the T/C ([1]; 80 mg/kg) was 210% and 172%, the T/C [34] was 170% and the Survivors [20] was 2. For the same molecule, the T/C [35] was 231%.

With `CC1(C)CN1P(=O)(NC1CCCCC1)N1CC1(C)C` (stereo not drawn) the T/C [4] was 106%.

For `CC1(C)CN1P(=O)(Nc1ccccc1)N1CC1(C)C` (stereo not drawn) [PHOSPHINIC ANILIDE DERIVATE], the T/C [4] was 169%.

In the case of `O=P1(N(CCCl)CCCl)NCCCO1` (stereo not drawn) [CYCLOPHOSPHAMIDE ANHYDROUS], the T/C [12] is reported as 143% and 205%, the T/C [2] is reported as 180% and the Survivors [21] is reported as 1.

`CC1(C)CN1P(=O)(N1CCCCC1)N1CC1(C)C` (stereo not drawn) showed a T/C [4] of 218% and a T/C [36] of 132%.

`CC1(C)CN1P(=O)(N1CCOCC1)N1CC1(C)C` (stereo not drawn) was tested, and the T/C [4] was 247% and the T/C [36] was 160%.
